Measurements published in ChEMBL document CHEMBL1142136, “Contribution of target gene mutations and efflux to decreased susceptibility of Salmonella enterica serovar typhimurium to fluoroquinolones and other antimicrobials” (2007).

Columns and labels:
Type in all cases: functional, Salmonella enterica subsp. enterica serovar Typhimurium
Salmonella typhimurium [1] = assay: Antimicrobial activity against Salmonella enterica serovar Typhimurium S21-3 acrAB::Kan with GyrA S83F, ParC S80I mutation
How it was run: (§1)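 MICs measured by broth microdilution on the Sensititre automated system and interpreted by CLSI broth microdilution standards. Ciprofloxacin was also tested by agar dilution, widening the range to 0.0075–128 μg/ml. Quality control strains were E. coli ATCC 25922 and 35218, E. faecalis ATCC 29212, S. aureus ATCC 29213 and P. aeruginosa ATCC 27853.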

Salmonella typhimurium [2] = assay: Antimicrobial activity against Salmonella enterica serovar Typhimurium CHS38 gyrA+ with GyrA D87G mutation; how it was run: as §1
Salmonella typhimurium [3] = assay: Antimicrobial activity against Salmonella enterica serovar Typhimurium CS1 with GyrA S83F, D87N, ParC S80I mutation; how it was run: as §1
Salmonella typhimurium [4] = assay: Antimicrobial activity against Salmonella enterica serovar Typhimurium S21-2 tolC::Kan with GyrA S83F, ParC S80I mutation; how it was run: as §1
Salmonella typhimurium [5] = assay: Antimicrobial activity against Salmonella enterica serovar Typhimurium CS9 acrAB::Kan with GyrA S83F, D87N, ParC S80I mutation; how it was run: as §1
Salmonella typhimurium [6] = assay: Antimicrobial activity against Salmonella enterica serovar Typhimurium CS1 tolC::Kan with GyrA S83F, D87N, ParC S80I mutation; how it was run: as §1
Salmonella typhimurium [7] = assay: Antimicrobial activity against Salmonella enterica serovar Typhimurium CHS38 tolC::Kan with GyrA D87G mutation; how it was run: as §1
Salmonella typhimurium [8] = assay: Antimicrobial activity against Salmonella enterica serovar Typhimurium CHS14 gyrA+ with GyrA D87G mutation; how it was run: as §1
Salmonella typhimurium [9] = assay: Antimicrobial activity against Salmonella enterica serovar Typhimurium CHS18 acrAB::Kan with GyrA S38F mutation; how it was run: as §1
Salmonella typhimurium [10] = assay: Antimicrobial activity against Salmonella enterica serovar Typhimurium S21-1 gyrA+; how it was run: as §1
Salmonella typhimurium [11] = assay: Antimicrobial activity against Salmonella enterica serovar Typhimurium S21-2 gyrA+ with ParC S80I mutation; how it was run: as §1
Salmonella typhimurium [12] = assay: Antimicrobial activity against Salmonella enterica serovar Typhimurium S21-4 with GyrA S83F, ParC S80I mutation; how it was run: as §1
Salmonella typhimurium [13] = assay: Antimicrobial activity against Salmonella enterica serovar Typhimurium CHS14 tolC::Kan with GyrA D87G mutant; how it was run: as §1
Salmonella typhimurium [14] = assay: Antimicrobial activity against Salmonella enterica serovar Typhimurium CHS18 with GyrA S38F mutation; how it was run: as §1
Salmonella typhimurium [15] = assay: Antimicrobial activity against Salmonella enterica serovar Typhimurium CS3 acrAB::Kan with GyrA S83F, D87N, ParC S80I mutation; how it was run: as §1
Salmonella typhimurium [16] = assay: Antimicrobial activity against Salmonella enterica serovar Typhimurium CS9 tolC::Kan with GyrA S83F, D87N, ParC S80I mutation; how it was run: as §1
Salmonella typhimurium [17] = assay: Antimicrobial activity against Salmonella enterica serovar Typhimurium GyrA S21-1 acrAB::Kan with GyrA S83F mutation; how it was run: as §1
Salmonella typhimurium [18] = assay: Antimicrobial activity against Salmonella enterica serovar Typhimurium CS9 gyrA+ with GyrA S83F, D87N, ParC S80I mutation; how it was run: as §1
Salmonella typhimurium [19] = assay: Antimicrobial activity against Salmonella enterica serovar Typhimurium CHS38 with GyrA D87G mutation; how it was run: as §1
Salmonella typhimurium [20] = assay: Antimicrobial activity against Salmonella enterica serovar Typhimurium S21-1 tolC::Kan with GyrA S83F mutation; how it was run: as §1
Salmonella typhimurium [21] = assay: Antimicrobial activity against Salmonella enterica serovar Typhimurium S21; how it was run: as §1
Salmonella typhimurium [22] = assay: Antimicrobial activity against Salmonella enterica serovar Typhimurium S21-4 acrAB::Kan with GyrA S83F, ParC S80I mutation; how it was run: as §1
Salmonella typhimurium [23] = assay: Antimicrobial activity against Salmonella enterica serovar Typhimurium CHS14 with GyrA D87G mutation; how it was run: as §1
Salmonella typhimurium [24] = assay: Antimicrobial activity against Salmonella enterica serovar Typhimurium S21-2 with GyrA S83F, ParC S80I mutation; how it was run: as §1
Salmonella typhimurium [25] = assay: Antimicrobial activity against Salmonella enterica serovar Typhimurium S21 acrAB::Kan
How it was run: (§2)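 MICs by automated broth microdilution panels, interpreted to CLSI broth microdilution standards. Ciprofloxacin additionally tested by agar dilution across 0.0075 to 128 μg/ml. Quality control strains: E. coli ATCC 25922 and 35218, Enterococcus faecalis ATCC 29212, S. aureus ATCC 29213, P. aeruginosa ATCC 27853. Test strains are kanamycin-marked deletion mutants of ground-beef isolate S21.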

Salmonella typhimurium [26] = assay: Antimicrobial activity against Salmonella enterica serovar Typhimurium CHS38 acrAB::Kan with GyrA D87G mutation; how it was run: as §1
Salmonella typhimurium [27] = assay: Antimicrobial activity against Salmonella enterica serovar Typhimurium S21-2 acrAB::Kan with GyrA S83F, ParC S80I mutation; how it was run: as §1
Salmonella typhimurium [28] = assay: Antimicrobial activity against Salmonella enterica serovar Typhimurium CS3 with GyrA S83F, D87N, ParC S80I mutation; how it was run: as §1
Salmonella typhimurium [29] = assay: Antimicrobial activity against Salmonella enterica serovar Typhimurium S21-4 gyrA+ with ParC S80I mutation; how it was run: as §1
Salmonella typhimurium [30] = assay: Antimicrobial activity against Salmonella enterica serovar Typhimurium S21-3 tolC::Kan with GyrA S83F, ParC S80I mutation; how it was run: as §1
Salmonella typhimurium [31] = assay: Antimicrobial activity against Salmonella enterica serovar Typhimurium S21-3 gyrA+ with ParC S80I mutation; how it was run: as §1
Salmonella typhimurium [32] = assay: Antimicrobial activity against Salmonella enterica serovar Typhimurium CS3 tolC::Kan with GyrA S83F, D87N, parC S80I mutation; how it was run: as §1
Salmonella typhimurium [33] = assay: Antimicrobial activity against Salmonella enterica serovar Typhimurium S21-3 with GyrA S83F, ParC S80I mutation; how it was run: as §1
Salmonella typhimurium [34] = assay: Antimicrobial activity against Salmonella enterica serovar Typhimurium CS9 with GyrA S83F, D87N, ParC S80I mutation; how it was run: as §1
Salmonella typhimurium [35] = assay: Antimicrobial activity against Salmonella enterica serovar Typhimurium S21-4 tolC::Kan with GyrA S83F, ParC S80I mutation; how it was run: as §1
Salmonella typhimurium [36] = assay: Antimicrobial activity against Salmonella enterica serovar Typhimurium CHS14 acrAB::Kan with GyrA D87G mutation; how it was run: as §1
Salmonella typhimurium [37] = assay: Antimicrobial activity against Salmonella enterica serovar Typhimurium S21-1 GyrA S83F mutant; how it was run: as §1
Salmonella typhimurium [38] = assay: Antimicrobial activity against Salmonella enterica serovar Typhimurium CHS18 gyrA+ with GyrA S38F mutation; how it was run: as §1
Salmonella typhimurium [39] = assay: Antimicrobial activity against Salmonella enterica serovar Typhimurium S21 gyrA+; how it was run: as §1
Salmonella typhimurium [40] = assay: Antimicrobial activity against Salmonella enterica serovar Typhimurium CS1 acrAB::Kan with GyrA S83F, D87N, ParC S80I mutation; how it was run: as §1
Salmonella typhimurium [41] = assay: Antimicrobial activity against Salmonella enterica serovar Typhimurium CS1 gyrA+ with GyrA S83F, D87N, ParC S80I mutation; how it was run: as §1
Salmonella typhimurium [42] = assay: Antimicrobial activity against Salmonella enterica serovar Typhimurium CHS18 tolC::Kan with GyrA S38F mutation; how it was run: as §1
Salmonella typhimurium [43] = assay: Antimicrobial activity against Salmonella enterica serovar Typhimurium CS3 gyrA+ with GyrA S83F, D87N, ParC S80I mutation; how it was run: as §1
Salmonella typhimurium [44] = assay: Antimicrobial activity against Salmonella enterica serovar Typhimurium S21 tolC::Kan; how it was run: as §2

Measured: MIC

COc1c(N2CCNC(C)C2)c(F)cc2c(=O)c(C(=O)O)cn(C3CC3)c12 (stereo not given) [GATIFLOXACIN]
2 µg/mL: Salmonella typhimurium [29]
0.5 µg/mL: Salmonella typhimurium [5] | Salmonella typhimurium [6] | Salmonella typhimurium [15] | Salmonella typhimurium [16] | Salmonella typhimurium [32] | Salmonella typhimurium [37] | Salmonella typhimurium [40]
16 µg/mL: Salmonella typhimurium [12]
< 0.015 µg/mL: Salmonella typhimurium [2] | Salmonella typhimurium [7] | Salmonella typhimurium [13] | Salmonella typhimurium [25] | Salmonella typhimurium [26] | Salmonella typhimurium [36] | Salmonella typhimurium [44]
0.03 µg/mL: Salmonella typhimurium [8] | Salmonella typhimurium [10] | Salmonella typhimurium [17] | Salmonella typhimurium [20] | Salmonella typhimurium [21] | Salmonella typhimurium [39] | Salmonella typhimurium [42]
1 µg/mL: Salmonella typhimurium [24] | Salmonella typhimurium [31]
0.25 µg/mL: Salmonella typhimurium [11] | Salmonella typhimurium [14] | Salmonella typhimurium [23]
8 µg/mL: Salmonella typhimurium [33]
0.12 µg/mL: Salmonella typhimurium [9] | Salmonella typhimurium [19]
4 µg/mL: Salmonella typhimurium [3] | Salmonella typhimurium [28] | Salmonella typhimurium [34]
0.06 µg/mL: all other assays above

CCn1cc(C(=O)O)c(=O)c2ccc(C)nc21 [NALIDIXIC ACID]
64 µg/mL: Salmonella typhimurium [1] | Salmonella typhimurium [4] | Salmonella typhimurium [11] | Salmonella typhimurium [27]
256 µg/mL: Salmonella typhimurium [6] | Salmonella typhimurium [14] | Salmonella typhimurium [16] | Salmonella typhimurium [32] | Salmonella typhimurium [37]
1 µg/mL: Salmonella typhimurium [25] | Salmonella typhimurium [26] | Salmonella typhimurium [44]
8 µg/mL: Salmonella typhimurium [2] | Salmonella typhimurium [36]
128 µg/mL: Salmonella typhimurium [23]
4 µg/mL: Salmonella typhimurium [8] | Salmonella typhimurium [10] | Salmonella typhimurium [18] | Salmonella typhimurium [21] | Salmonella typhimurium [39] | Salmonella typhimurium [41] | Salmonella typhimurium [43]
32 µg/mL: Salmonella typhimurium [17] | Salmonella typhimurium [19] | Salmonella typhimurium [20] | Salmonella typhimurium [30] | Salmonella typhimurium [38] | Salmonella typhimurium [42]
0.5 µg/mL: Salmonella typhimurium [7]
16 µg/mL: Salmonella typhimurium [9] | Salmonella typhimurium [13]
> 256 µg/mL: all other assays above

CO[C@@]1(NC(=O)Cc2cccs2)C(=O)N2C(C(=O)O)=C(COC(N)=O)CS[C@@H]21 [CEFOXITIN]
4 µg/mL: Salmonella typhimurium [2] | Salmonella typhimurium [19] | Salmonella typhimurium [21] | Salmonella typhimurium [23] | Salmonella typhimurium [39]
2 µg/mL: Salmonella typhimurium [4] | Salmonella typhimurium [8] | Salmonella typhimurium [10] | Salmonella typhimurium [14] | Salmonella typhimurium [18] | Salmonella typhimurium [27] | Salmonella typhimurium [35] | Salmonella typhimurium [37] | Salmonella typhimurium [38] | Salmonella typhimurium [41] | Salmonella typhimurium [43]
> 16 µg/mL: Salmonella typhimurium [11] | Salmonella typhimurium [12] | Salmonella typhimurium [24] | Salmonella typhimurium [29] | Salmonella typhimurium [31] | Salmonella typhimurium [33]
0.5 µg/mL: Salmonella typhimurium [7] | Salmonella typhimurium [26]
1 µg/mL: all other assays above

C[C@H]1COc2c(N3CCN(C)CC3)c(F)cc3c(=O)c(C(=O)O)cn1c23.C[C@H]1COc2c(N3CCN(C)CC3)c(F)cc3c(=O)c(C(=O)O)cn1c23.O [LEVOFLOXACIN]
0.5 µg/mL: Salmonella typhimurium [37]
0.12 µg/mL: Salmonella typhimurium [1] | Salmonella typhimurium [19] | Salmonella typhimurium [27] | Salmonella typhimurium [30]
2 µg/mL: Salmonella typhimurium [5] | Salmonella typhimurium [15] | Salmonella typhimurium [29] | Salmonella typhimurium [40]
8 µg/mL: Salmonella typhimurium [3] | Salmonella typhimurium [28] | Salmonella typhimurium [34]
0.25 µg/mL: Salmonella typhimurium [11] | Salmonella typhimurium [14] | Salmonella typhimurium [22] | Salmonella typhimurium [23] | Salmonella typhimurium [35]
0.03 µg/mL: Salmonella typhimurium [9] | Salmonella typhimurium [10] | Salmonella typhimurium [21] | Salmonella typhimurium [26] | Salmonella typhimurium [36] | Salmonella typhimurium [39] | Salmonella typhimurium [42]
> 16 µg/mL: Salmonella typhimurium [12] | Salmonella typhimurium [33]
1 µg/mL: Salmonella typhimurium [6] | Salmonella typhimurium [16] | Salmonella typhimurium [24] | Salmonella typhimurium [31] | Salmonella typhimurium [32]
< 0.015 µg/mL: Salmonella typhimurium [2] | Salmonella typhimurium [7] | Salmonella typhimurium [13] | Salmonella typhimurium [25] | Salmonella typhimurium [44]
0.06 µg/mL: all other assays above

C[C@@H]1CN(c2c(F)c(F)c3c(=O)c(C(=O)O)cn(C4CC4)c3c2F)C[C@H](C)N1 [ORBIFLOXACIN]
0.03 µg/mL: Salmonella typhimurium [13] | Salmonella typhimurium [36]
< 0.015 µg/mL: Salmonella typhimurium [7] | Salmonella typhimurium [25] | Salmonella typhimurium [44]
< 0.15 µg/mL: Salmonella typhimurium [2]
4 µg/mL: Salmonella typhimurium [5] | Salmonella typhimurium [6] | Salmonella typhimurium [15] | Salmonella typhimurium [16] | Salmonella typhimurium [32] | Salmonella typhimurium [40]
0.5 µg/mL: Salmonella typhimurium [1] | Salmonella typhimurium [9] | Salmonella typhimurium [19] | Salmonella typhimurium [30]
0.25 µg/mL: Salmonella typhimurium [4] | Salmonella typhimurium [18] | Salmonella typhimurium [27] | Salmonella typhimurium [41] | Salmonella typhimurium [43]
> 16 µg/mL: Salmonella typhimurium [3] | Salmonella typhimurium [28] | Salmonella typhimurium [34]
8 µg/mL: Salmonella typhimurium [29]
16 µg/mL: Salmonella typhimurium [12] | Salmonella typhimurium [24] | Salmonella typhimurium [33]
2 µg/mL: Salmonella typhimurium [11] | Salmonella typhimurium [31] | Salmonella typhimurium [37]
1 µg/mL: Salmonella typhimurium [14] | Salmonella typhimurium [23]
0.06 µg/mL: Salmonella typhimurium [26] | Salmonella typhimurium [42]
0.12 µg/mL: all other assays above
